Bioassay records deposited in PubChem by Broad Institute.
Compounds with a hit are over-represented: about 2.1% of the library has one in this group of screens.
SR-BI DiI inh = inhibitors of mouse SR-BI mediated HDL lipid uptake. Q61009. ldlA[mSR-BI] CHO cells, DiI-HDL uptake fluorescence, 3 h. inhibition, % at 12.5 µM. 320,000 tested, 0.96% active. AID 488896;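 active = mean replicate inhibition of at least 70% and a set share of replicates each scoring 70 or more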
Target sequence (Q61009 whole entry, looked up): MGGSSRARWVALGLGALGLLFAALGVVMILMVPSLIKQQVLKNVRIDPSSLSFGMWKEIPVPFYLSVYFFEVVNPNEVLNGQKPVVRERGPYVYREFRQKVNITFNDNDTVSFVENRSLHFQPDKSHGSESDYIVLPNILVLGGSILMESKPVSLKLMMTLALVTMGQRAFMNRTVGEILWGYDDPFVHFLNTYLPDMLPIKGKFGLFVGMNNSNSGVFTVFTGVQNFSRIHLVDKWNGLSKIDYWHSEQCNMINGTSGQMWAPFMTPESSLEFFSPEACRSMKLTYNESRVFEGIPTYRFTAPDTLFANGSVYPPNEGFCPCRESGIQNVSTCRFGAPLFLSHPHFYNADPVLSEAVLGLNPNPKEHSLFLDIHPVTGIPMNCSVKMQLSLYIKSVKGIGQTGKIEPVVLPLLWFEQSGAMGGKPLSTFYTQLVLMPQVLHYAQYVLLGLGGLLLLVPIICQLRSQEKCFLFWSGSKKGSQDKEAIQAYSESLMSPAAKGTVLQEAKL
CAL PDZ FP-1 = inhibitors of human CAL PDZ peptide binding | Q9HD26 | purified CAL PDZ, TMR-peptide fluorescence polarization, 1 h | inhibition, % at 20 µM | 330,000 tested, 0.02% active;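 active = highest replicate inhibition of at least 40%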
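Material – purified CerCALP PDZ construct · Detection – FP readout, S and P plane fluorescence · Measure – percent inhibition from loss of millipolarization · Controls – unlabelled peptide for full inhibition, DMSO wells as neutral · Probe or stimulus – TMR-labelled reporter peptide T*-PRC34 bound in PDZ groove · Times – 1 h at RT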
SR-BI DiI-HDL act = SR-BI HDL lipid transfer activation; CHO ldlA[mSR-BI] cells, DiI-HDL uptake fluorescence, 3 h; 100 = double the neutral-control signal; activation, % at 12.5 µM; 320,000 tested, 0.096% active; AID 504775;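 active = mean replicate activation of at least 60% and every replicate at or above 60%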
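Test system: SR-BI-overexpressing, LDLR-lacking CHO cells; Medium: Ham's F12 with 0.5% BSA, HEPES 25 mM, pH 7.4; Schedule: 3 h, 37 °C; Technique: bottom-read fluorescence, 550/595 nm.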
ARNT TACC3 PPI = disrupts binding between human ARNT and TACC3; AlphaScreen His-ARNT PAS-B/GST-TACC3 binding, luminescence; TACC3 fragment carries E629A point mutation; 390,000 tested, 0.66% active; Q9Y6A5; inhibition, % at 9.99 µM;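 active = mean inhibition of replicates at least 50% and at least half of replicates each reaching 50%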
miR122 inh = miR-122 inhibition in Huh7 cells. Huh7 miR-122 Renilla luciferase sensor, 48 h; neutral wells = 0, positive control = 100. activation (reporter increase), % at 12.5 µM. 340,000 tested, 0.3% active;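 active = mean replicate activation score at least 90 and every replicate individually at or above 90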;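 also: higher luciferase means less miR-122 activity so hits act as miR-122 inhibitors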
CAL PDZ FP-2 = blocks peptide binding to the human CAL PDZ domain | 300,000 tested, 0.92% active | inhibition, % at 24.9 µM | purified CAL PDZ, TMR-peptide fluorescence polarization, 1 h | AID 602252;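 active = mean inhibition of at least 30% with at least half of replicates also reaching 30%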
Numbers stand for hits; i = inactive; nt = not tested or not shown; [ ] = another dose, or the depositor's remark.

SMILES | SR-BI DiI inh | CAL PDZ FP-1 | SR-BI DiI-HDL act | ARNT TACC3 PPI | miR122 inh | CAL PDZ FP-2
O=C1CC(c2ccc(O)cc2)Oc2cc(O)cc(O)c21 (stereo not drawn) | i | i | i | i | i | i
O=C(Nc1ccc(Cl)cc1)N[C@@H]1c2c(ccc3ccccc23)OC[C@@H]1CO | 82 | i | i | i | i | nt
COc1ccc(NS(=O)(=O)c2ccc3oc(=O)ccc3c2)cc1 | i | nt | i | nt | i | i
CO[C@@H]1CN(C)C(=O)c2ccc(NC(=O)C3CC3)cc2OC[C@H](C)N(CCC(F)(F)F)C[C@H]1C | nt | nt | nt | i | i | nt
CCCS(=O)(=O)N1CCC(C(=O)N2CCOCC2)CC1 | i | i | 68 | i | i | i
COCCCn1c(=O)c2sccc2n2c(CCCC(=O)NCc3cccc(OC)c3)nnc12 | i | i | i | i | i | 47
Cc1ccccc1NS(=O)(=O)c1cc(C(=O)N2CCc3ccccc3C2)ccc1C | i | i | i | i | 177 | nt
COc1ccccc1Nc1nc(-c2ccc3c(c2)NC(=O)CO3)cs1 | 78 | i | i | nt | i | i
COc1ccc(-c2nc(CS(=O)(=O)CC(=O)NCCc3ccc(C)cc3)c(C)o2)cc1 | 99 | i | nt | i | i | i
CCCNC(=S)N1CCN(C(c2ccccc2)c2ccccc2)CC1 | i | i | i | i | i | i
COc1ccc(CCn2nc(C)c([N+](=O)[O-])c2C)cc1 | i | i | i | i | i | 38
CC(=O)Nc1ccc(Oc2nc(-c3ccccn3)nc3ccccc23)cc1 | i | i | i | 58 | nt | i
CC(C)(C(=O)Nc1nccs1)c1ccccc1 | i | i | i | i | nt | 66.1
Cc1nnc(NS(=O)(=O)c2ccc(N=Nc3ccc(N)nc3N)cc2)s1 | i | i | i | 57 | nt | i
COc1cc(-c2ccc3oc(-c4ccsc4)c(C#CC4(O)CCCCC4)c3c2)cc(OC)c1OC | 76 | i | i | nt | nt | i
CO[C@@H](CN(C)S(=O)(=O)c1ccc(F)cc1)[C@H](C)CN(C(=O)Nc1ccccc1F)[C@H](C)CO | nt | nt | nt | i | nt | nt
COCCn1c(-c2ccccc2)cnc1N | i | i | i | 51 | i | i
CCn1nc(C(=O)Nc2nc(-c3ccccn3)cs2)c2ccccc2c1=O | i | i | i | i | i | i
O=C(O)CN1C(=O)/C(=C\c2cn(-c3ccccc3)nc2-c2ccccc2)SC1=S | i | i | i | 46 | i | i
O=C(c1ccccn1)N1C[C@@H]2[C@H](c3ccccc31)[C@H](CO)N2C(=O)C1CC1 | nt | nt | nt | 49 | i | nt
CN1C(=O)c2oc3ccccc3c(=O)c2C1c1ccncc1 (stereo not drawn) | i | i | i | 93 | i | i
O=C(N[C@H]1CC[C@@H](CCNS(=O)(=O)c2cccc(Cl)c2)O[C@H]1CO)c1ccncc1 | nt | nt | nt | i | i | nt
Cc1cc(C(=O)N/N=C/c2cc(Br)ccc2OC(=O)c2ccccc2Cl)n[nH]1 | 87 | i | i | i | i | i
COc1cccc(NC(=O)N2C[C@@H](O)COC[C@@H]3O[C@H](CC(=O)NCc4ccccc4F)CC[C@H]32)c1 | nt | nt | nt | i | i | nt
Cc1ccccc1NC(=S)N(CCN(C)C)C(C)c1ccccn1 (stereo not drawn) | i | i | i | i | i | nt
SMILES | SR-BI DiI inh | CAL PDZ FP-1 | SR-BI DiI-HDL act | ARNT TACC3 PPI | miR122 inh | CAL PDZ FP-2
S=C(Nc1ccc(Cl)cc1)c1nc2ccccc2[nH]1 | 123 | i | i | i | i | i
Cc1ccc(-c2nnc(Oc3ccc(NC(=O)c4ccccc4)cc3)c3ccccc23)cc1 | i | i | 169 | i | nt | i
CN(C)c1ccc(-c2cc(O)c3ncccc3c2)cc1 | i | i | i | i | i | i
CC(=O)Nc1ccc(N2C(=O)CC(N3CCN(Cc4ccc5c(c4)OCO5)CC3)C2=O)cc1 (stereo not drawn) | i | i | i | i | i | i
COc1ccccc1OCC(=O)Nc1ccc(NC(=O)COc2ccccc2OC)cc1 | 92 | i | i | i | i | i
COc1ccc(-c2cnc(N)n2C)cc1 | i | i | i | 69 | i | i
CO[C@@H]1CN(C)C(=O)c2ccc(NC(=O)c3cccc(F)c3)cc2OC[C@@H](C)N(C)C[C@@H]1C | nt | nt | nt | i | i | nt
O=C(COc1ccc(F)cc1)Nc1nc(-c2ccccn2)cs1 | i | i | i | i | i | i
